The record followed here is ChEMBL document CHEMBL1139591, “Synthesis and antibacterial activity of dihydro-1,2-oxazine and 2-pyrazoline oxazolidinones: novel analogs of linezolid” (2005).

Values after ≈ are worked out from the molar mass of the structure shown.

Type in all cases: functional
In assay [1] the test system is Staphylococcus aureus. Briefly: Minimum inhibitory concentration against Staphylococcus aureus A15090 in the presence of 50% calf serum. Summed up: (§1)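 Broth microdilution per NCCLS guidance in Mueller-Hinton medium supplemented with 50% calf serum. Final inoculum about 5×10^5 cfu/mL. Incubated at 35 °C for 18 h in ambient air. MIC read as the lowest drug concentration that prevented visible growth.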

In assay [2] the test system is Staphylococcus aureus. Briefly: Minimum inhibitory concentration against homogeneously methicillin-resistant Staphylococcus aureus A27223 in the presence of 50% calf serum. Summed up:
as §1

In assay [3] the test system is Staphylococcus aureus. In words: Minimum inhibitory concentration against homogeneously methicillin-resistant Staphylococcus aureus A27223. Summed up:
(§2)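 Broth microdilution per NCCLS guidance in Mueller-Hinton medium. Final inoculum about 5×10^5 cfu/mL. Plates incubated at 35 °C for 18 h in ambient air. MIC taken as the lowest drug concentration that prevented visible growth.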

Assay [4] relates to Staphylococcus aureus. In words: Minimum inhibitory concentration against heterogeneously methicillin-resistant Staphylococcus aureus A27218. Summed up: as §2
Assay [5] concerns Staphylococcus aureus. Briefly: Minimum inhibitory concentration against Staphylococcus aureus A15090. Summed up: as §2
In another assay the test system is Streptococcus pneumoniae. In words: Minimum inhibitory concentration against Streptococcus pneumoniae A9585. Summed up:
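Broth microdilution following NCCLS recommendations, using Todd Hewitt broth for streptococci; final inoculum approx. 5×10^5 cfu/mL; incubation 35 °C for 18 h in 5% CO₂. MIC read as the lowest drug concentration preventing growth, µg/mL.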

In the next assay the test system is Enterococcus faecalis. Briefly: Minimum inhibitory concentration against Enterococcus faecalis A20688. Summed up: (§3)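 Broth microdilution per NCCLS guidance in Mueller-Hinton medium; final inoculum about 5×10^5 cfu/mL; plates incubated 18 h at 35 °C in ambient air. MIC taken as the lowest drug concentration preventing visible growth, in µg/mL.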
For a further assay, the system named is Enterococcus faecium. Briefly: Minimum inhibitory concentration against Enterococcus faecium A24885. Summed up: as §3
Assay [6] relates to Staphylococcus aureus. Briefly: Minimum inhibitory concentration against heterogeneously methicillin-resistant Staphylococcus aureus A27218 in the presence of 50% calf serum. Summed up:
as §1

For `CC(=O)NC[C@H]1CN(c2ccc(N3CCC=N3)c(F)c2)C(=O)O1`, the MIC (in general, the lowest concentration that inhibits growth of the organism) in the assay on Staphylococcus aureus [1] was 1 µg/mL; in the assay on Staphylococcus aureus [2], 1 µg/mL; in the assay with Staphylococcus aureus [3] it was 1 µg/mL (≈ 3.12 µM); in the assay on Staphylococcus aureus [4] it was 1 µg/mL (≈ 3.12 µM); against Staphylococcus aureus [5], 1 µg/mL (≈ 3.12 µM); in the assay with Streptococcus pneumoniae, 1 µg/mL (≈ 3.12 µM). The MIC with Enterococcus faecalis is 2 µg/mL (≈ 6.24 µM); in the assay with Enterococcus faecium, 4 µg/mL (≈ 12.5 µM); in the assay on Staphylococcus aureus [6], 1 µg/mL.
With `CC(=O)NC[C@H]1CN(c2ccc([N+](=O)[O-])c(F)c2)C(=O)O1`, the MIC in the assay on Staphylococcus aureus [3] was 128 µg/mL (≈ 431 µM); against Staphylococcus aureus [4], 128 µg/mL (≈ 431 µM); in the assay with Staphylococcus aureus [5] it was over 128 µg/mL; in the assay with Streptococcus pneumoniae, 64 µg/mL (≈ 215 µM); with Enterococcus faecalis, over 128 µg/mL; with Enterococcus faecium, over 128 µg/mL.
`CC(=O)NC[C@H]1CN(c2ccc(N3CC(C)=C(C)CO3)cc2)C(=O)O1`: the MIC was determined as 4 µg/mL (≈ 11.6 µM) against Staphylococcus aureus [3]; 8 µg/mL (≈ 23.2 µM) against Staphylococcus aureus [4]; 4 µg/mL (≈ 11.6 µM) in the assay on Staphylococcus aureus [5]; 8 µg/mL (≈ 23.2 µM) with Streptococcus pneumoniae; 16 µg/mL (≈ 46.3 µM) against Enterococcus faecalis; 8 µg/mL (≈ 23.2 µM) with Enterococcus faecium.
As for `CC(=O)NC[C@H]1CN(c2ccc(NO)cc2)C(=O)O1`, the MIC against Staphylococcus aureus [3] came out at 2 µg/mL (≈ 7.54 µM); against Staphylococcus aureus [4], 4 µg/mL (≈ 15.1 µM); against Staphylococcus aureus [5] it was 0.5 µg/mL (≈ 1.88 µM); against Streptococcus pneumoniae, 4 µg/mL (≈ 15.1 µM); against Enterococcus faecalis, 8 µg/mL (≈ 30.2 µM); against Enterococcus faecium, 4 µg/mL (≈ 15.1 µM).
Consider `CC(=O)NC[C@H]1CN(c2ccc([N+](=O)[O-])cc2)C(=O)O1`, for which the MIC came to 1 µg/mL (≈ 3.58 µM) against Staphylococcus aureus [3]; 2 µg/mL (≈ 7.16 µM) in the assay on Staphylococcus aureus [4]; 0.5 µg/mL (≈ 1.79 µM) in the assay with Staphylococcus aureus [5]; 2 µg/mL (≈ 7.16 µM) against Streptococcus pneumoniae; 4 µg/mL (≈ 14.3 µM) against Enterococcus faecalis; 4 µg/mL (≈ 14.3 µM) in the assay on Enterococcus faecium.
Regarding `CC(=O)NC[C@H]1CN(c2ccc(N3CC=CCO3)cc2)C(=O)O1`, the MIC in the assay with Staphylococcus aureus [1] is 1 µg/mL; with Staphylococcus aureus [2], 1 µg/mL; in the assay on Staphylococcus aureus [3], 1 µg/mL (≈ 3.15 µM); in the assay on Staphylococcus aureus [4], 2 µg/mL (≈ 6.3 µM); in the assay on Staphylococcus aureus [5] it was 1 µg/mL (≈ 3.15 µM); with Streptococcus pneumoniae, 2 µg/mL (≈ 6.3 µM). Also, the MIC came out at 4 µg/mL (≈ 12.6 µM) in the assay with Enterococcus faecalis, 2 µg/mL (≈ 6.3 µM) against Enterococcus faecium and 2 µg/mL in the assay on Staphylococcus aureus [6].
`CC(=O)NC[C@H]1CN(c2ccc(N)cc2)C(=O)O1`: the MIC against Staphylococcus aureus [3] was 64 µg/mL (≈ 257 µM); with Staphylococcus aureus [4], 128 µg/mL (≈ 513 µM); with Staphylococcus aureus [5] it was 16 µg/mL (≈ 64.2 µM); in the assay with Streptococcus pneumoniae, 16 µg/mL (≈ 64.2 µM); in the assay with Enterococcus faecalis, 128 µg/mL (≈ 513 µM); in the assay with Enterococcus faecium, 128 µg/mL (≈ 513 µM).
On to `CC(=O)NC[C@H]1CN(c2ccc(N3CCOCC3)c(F)c2)C(=O)O1` [LINEZOLID], for which the MIC turned out to be 1 µg/mL (≈ 2.96 µM) against Staphylococcus aureus [5] and 2 µg/mL (≈ 5.93 µM) against Enterococcus faecium.
In the case of `CC(=O)NC[C@H]1CN(c2ccc(N3CCCN3C(C)=O)c(F)c2)C(=O)O1`, the MIC is 16 µg/mL (≈ 43.9 µM) in the assay on Staphylococcus aureus [3]; 32 µg/mL (≈ 87.8 µM) with Staphylococcus aureus [4]; 32 µg/mL (≈ 87.8 µM) in the assay on Staphylococcus aureus [5]; 0.5 µg/mL (≈ 1.37 µM) with Streptococcus pneumoniae; 32 µg/mL (≈ 87.8 µM) with Enterococcus faecalis; 32 µg/mL (≈ 87.8 µM) against Enterococcus faecium.
With `CC(=O)NC[C@H]1CN(c2ccc(N3CCCCN3C(C)=O)c(F)c2)C(=O)O1`, the MIC with Staphylococcus aureus [3] was 16 µg/mL (≈ 42.3 µM); in the assay on Staphylococcus aureus [4], 32 µg/mL (≈ 84.6 µM); against Staphylococcus aureus [5], 32 µg/mL (≈ 84.6 µM); against Streptococcus pneumoniae, 4 µg/mL (≈ 10.6 µM); in the assay on Enterococcus faecalis, 32 µg/mL (≈ 84.6 µM); with Enterococcus faecium it was 32 µg/mL (≈ 84.6 µM).
On to `CC(=O)NC[C@H]1CN(c2ccc(N3CCN(C(=O)CO)CC3)c(F)c2)C(=O)O1` [EPEREZOLID], for which the MIC came out at 1 µg/mL (≈ 2.54 µM) in the assay on Staphylococcus aureus [3]; 1 µg/mL (≈ 2.54 µM) against Staphylococcus aureus [4]; 1 µg/mL (≈ 2.54 µM) with Staphylococcus aureus [5]; 0.5 µg/mL (≈ 1.27 µM) against Streptococcus pneumoniae; 2 µg/mL (≈ 5.07 µM) with Enterococcus faecalis; 2 µg/mL (≈ 5.07 µM) against Enterococcus faecium.
Turning to `CC(=O)NC[C@H]1CN(c2ccc(N3OC4C=CC3CC4)cc2)C(=O)O1` (stereo not given in full), the MIC against Staphylococcus aureus [3] came out at 4 µg/mL (≈ 11.6 µM); in the assay with Staphylococcus aureus [4] it was 8 µg/mL (≈ 23.3 µM); in the assay on Staphylococcus aureus [5], 16 µg/mL (≈ 46.6 µM); with Streptococcus pneumoniae it was 16 µg/mL (≈ 46.6 µM); in the assay on Enterococcus faecalis, 32 µg/mL (≈ 93.2 µM); in the assay with Enterococcus faecium, 16 µg/mL (≈ 46.6 µM).
Take `CC(=O)NC[C@H]1CN(c2ccc(N=O)cc2)C(=O)O1`: the MIC in the assay on Staphylococcus aureus [3] turned out to be 1 µg/mL (≈ 3.8 µM); with Staphylococcus aureus [4], 2 µg/mL (≈ 7.6 µM); in the assay on Staphylococcus aureus [5] it was 2 µg/mL (≈ 7.6 µM); with Streptococcus pneumoniae, 1 µg/mL (≈ 3.8 µM); against Enterococcus faecalis, 4 µg/mL (≈ 15.2 µM); in the assay with Enterococcus faecium, 2 µg/mL (≈ 7.6 µM).
